From PubChem BioAssay AID588421 (The Scripps Research Institute Molecular Screening Center, 2011)
Activity calls are given as the source filed them.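 The calls were made as follows: active = IC50 at or below 1 µM; inactive = the rest.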

Target: Protein-arginine deiminase type-4 (Homo sapiens) (UniProt Q9UM07)
Experiment: PAD4 enzyme inhibition potency, late-stage follow-up, biochemical, BAEE substrate, citrulline absorbance, 0-500 µM range (AID 588421)
Settings: recombinant PAD4, BAEE citrulline colorimetric absorbance
Outline: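 Material: recombinant PAD4 enzyme. Quantity: PAD4 enzyme at 0.2 µM. Medium: Tris buffer at pH 7.6 with 10 mM CaCl2 and 2 mM DTT. Reagent: 10 mM BAEE. Times: 15 min preincubation (37 °C), 15 min reaction. Signal: citrulline absorbance, 540 nm. Measure: IC50 from fitted fractional PAD4 activity, citrulline standard curve.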

Sequence of Protein-arginine deiminase type-4 (Homo sapiens) (Q9UM07 whole entry, looked up): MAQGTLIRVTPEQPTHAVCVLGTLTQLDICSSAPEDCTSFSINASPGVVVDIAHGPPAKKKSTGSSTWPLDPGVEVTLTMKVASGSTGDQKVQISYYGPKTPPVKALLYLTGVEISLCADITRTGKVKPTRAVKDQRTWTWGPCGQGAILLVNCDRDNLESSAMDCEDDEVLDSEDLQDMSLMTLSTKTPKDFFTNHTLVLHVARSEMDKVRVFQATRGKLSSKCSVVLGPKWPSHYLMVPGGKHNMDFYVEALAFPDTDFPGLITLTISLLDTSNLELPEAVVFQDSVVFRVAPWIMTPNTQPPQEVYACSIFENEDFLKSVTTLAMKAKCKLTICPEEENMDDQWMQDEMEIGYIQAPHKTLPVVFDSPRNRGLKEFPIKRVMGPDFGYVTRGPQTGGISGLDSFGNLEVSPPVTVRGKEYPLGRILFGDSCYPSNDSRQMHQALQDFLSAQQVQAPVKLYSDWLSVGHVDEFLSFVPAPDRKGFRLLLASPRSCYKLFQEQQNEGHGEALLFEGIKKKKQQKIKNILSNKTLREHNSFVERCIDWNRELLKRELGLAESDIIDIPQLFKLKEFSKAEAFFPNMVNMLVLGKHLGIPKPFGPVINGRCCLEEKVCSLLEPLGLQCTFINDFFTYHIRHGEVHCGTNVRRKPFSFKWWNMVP

- IC50: inactive
Structure (SMILES): COC(=O)c1nc(C(=O)OC)c(NC(C)=O)c(-c2ccccc2Br)c1C
